pEC50: −log10 of the molar value. The source made the active and inactive calls. The rule behind the calls is not given here.
Columns and labels:
[1] = target: T1, Muscarinic acetylcholine receptor M4 (Homo sapiens) (UniProt P08173); test: Displacement of [3H]-4-DAMP from muscarinic M4 receptor (unknown origin) at 1 uM after 60 mins
T1 sequence (whole entry): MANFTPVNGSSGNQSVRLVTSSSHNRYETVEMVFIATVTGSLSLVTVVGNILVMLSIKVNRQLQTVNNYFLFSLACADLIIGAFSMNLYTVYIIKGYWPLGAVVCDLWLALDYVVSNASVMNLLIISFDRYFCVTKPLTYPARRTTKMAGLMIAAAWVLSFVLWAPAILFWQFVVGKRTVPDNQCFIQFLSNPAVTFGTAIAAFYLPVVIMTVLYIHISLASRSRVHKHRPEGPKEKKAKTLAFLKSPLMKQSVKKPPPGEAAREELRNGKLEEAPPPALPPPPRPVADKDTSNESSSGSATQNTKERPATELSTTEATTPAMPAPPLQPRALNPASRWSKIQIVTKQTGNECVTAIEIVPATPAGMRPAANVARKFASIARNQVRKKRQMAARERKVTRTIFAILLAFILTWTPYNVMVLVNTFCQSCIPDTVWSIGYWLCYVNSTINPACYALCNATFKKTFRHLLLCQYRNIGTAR

[2] = target: Cannabinoid receptor 1 (Homo sapiens) (UniProt P21554); test: Displacement of [3H]CP 55940 from CB1 receptor (unknown origin) at 1 uM after 120 mins
[3] = target: Adrenergic receptor alpha-2 (Homo sapiens) (UniProt P08913+P18825+P18089); test: Displacement of [3H]RX 821002 from alpha2-adrenergic receptor (unknown origin) at 1 uM after 60 mins
Mus musculus [4] = test: Antinociceptive activity in CD-1 mouse assessed as reduction of formalin-induced paw licking activity at 30 mg/kg, po administered 30 mins prior to formalin-challenge measured after 15 to 30 mins; format: functional, organism-based; parameters: dose 30 mg/kg
Mus musculus [5] = test: Antinociceptive activity in CD-1 mouse assessed as reduction of formalin-induced paw licking activity at 30 mg/kg, po administered 30 mins prior to formalin-challenge measured after 5 mins; format: functional, organism-based; parameters: dose 30 mg/kg
CYP2D6 = CYP2D6 (Homo sapiens, UniProt P10635); test: Inhibition of human recombinant microsomal CYP2D6 using {3-[2-(N,N-diethyl-N-methylamino)ethyl]-7-methoxy-4-methylcoumarin} as substrate assessed as remaining activity at 10 uM after 30 mins by spectrofluorimetric analysis relative to control; format: ADME; details: read-out: Activity
[6] = Half life in mouse liver microsomes at 1 to 5 uM by HPLC-MS analysis; format: ADME, Microsome
[7] = Intrinsic clearance in human liver microsomes at 1 to 5 uM by HPLC-MS analysis; format: ADME, Microsome; details: read-out: CLH
Procedure, shortened: (§1)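 Incubation mixtures pre-equilibrated at 37 °C with NADPH and MgCl2, then rat or human liver microsomes added to start the reaction. Aliquots were withdrawn and quenched at several time points, and percent parent remaining was measured by HPLC-MS and plotted against time. t1/2 was taken from the slope of peak area over time and used to calculate CLint.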

[8] = Intrinsic clearance in Sprague-Dawley rat liver microsomes at 1 to 5 uM by HPLC-MS analysis; format: ADME, Microsome; details: read-out: CLH; procedure, shortened: as §1
[9] = Half life in Sprague-Dawley rat liver microsomes at 1 to 5 uM by HPLC-MS analysis; format: ADME, Microsome; procedure, shortened: as §1
[10] = target: T2, 5-hydroxytryptamine receptor 1A (Homo sapiens, UniProt P08908); test: Agonist activity at human 5-HT1A receptor expressed in human HeLa cells assessed as inhibition of forskolin-stimulated cAMP formation after 10 mins by RIA; format: functional, cell-based
T2 sequence (P08908 whole entry): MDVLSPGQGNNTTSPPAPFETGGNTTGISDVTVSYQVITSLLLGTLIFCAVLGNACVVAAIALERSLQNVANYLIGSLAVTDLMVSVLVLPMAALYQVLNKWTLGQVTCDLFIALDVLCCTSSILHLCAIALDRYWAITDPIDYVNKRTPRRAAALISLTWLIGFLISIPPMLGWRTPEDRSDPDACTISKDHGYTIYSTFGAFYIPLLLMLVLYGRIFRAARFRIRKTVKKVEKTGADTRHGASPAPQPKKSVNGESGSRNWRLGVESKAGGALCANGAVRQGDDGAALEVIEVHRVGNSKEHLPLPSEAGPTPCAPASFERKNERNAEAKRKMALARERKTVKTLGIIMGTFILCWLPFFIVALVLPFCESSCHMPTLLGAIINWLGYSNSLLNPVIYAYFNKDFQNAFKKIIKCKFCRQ

CYP2D6, sequence (P10635 whole entry): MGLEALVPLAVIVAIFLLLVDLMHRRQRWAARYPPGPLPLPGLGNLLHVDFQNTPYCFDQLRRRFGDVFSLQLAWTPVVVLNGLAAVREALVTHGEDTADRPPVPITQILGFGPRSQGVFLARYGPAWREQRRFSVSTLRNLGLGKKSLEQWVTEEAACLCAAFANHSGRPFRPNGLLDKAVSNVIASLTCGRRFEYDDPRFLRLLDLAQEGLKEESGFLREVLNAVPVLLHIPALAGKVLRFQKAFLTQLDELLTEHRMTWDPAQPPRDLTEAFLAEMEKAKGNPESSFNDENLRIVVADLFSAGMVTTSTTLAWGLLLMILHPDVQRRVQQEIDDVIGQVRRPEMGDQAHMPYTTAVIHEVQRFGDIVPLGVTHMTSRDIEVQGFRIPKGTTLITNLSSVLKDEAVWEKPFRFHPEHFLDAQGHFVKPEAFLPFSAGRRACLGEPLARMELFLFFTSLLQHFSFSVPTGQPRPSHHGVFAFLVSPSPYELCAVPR
Cannabinoid receptor 1 (Homo sapiens), sequence (P21554 whole entry): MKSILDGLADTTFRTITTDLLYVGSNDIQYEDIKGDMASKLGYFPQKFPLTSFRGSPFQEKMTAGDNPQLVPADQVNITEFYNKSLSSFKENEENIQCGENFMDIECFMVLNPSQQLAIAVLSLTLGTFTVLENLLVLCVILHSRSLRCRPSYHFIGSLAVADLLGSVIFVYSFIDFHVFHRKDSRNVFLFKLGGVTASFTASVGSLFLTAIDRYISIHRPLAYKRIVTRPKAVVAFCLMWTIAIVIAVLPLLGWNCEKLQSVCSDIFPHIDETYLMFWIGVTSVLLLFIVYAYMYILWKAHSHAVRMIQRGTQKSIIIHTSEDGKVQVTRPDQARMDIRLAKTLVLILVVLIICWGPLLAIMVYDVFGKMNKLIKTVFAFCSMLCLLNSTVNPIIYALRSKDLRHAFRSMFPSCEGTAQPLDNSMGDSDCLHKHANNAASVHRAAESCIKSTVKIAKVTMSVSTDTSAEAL

inhibition [1]: inactive
inhibition [2]: inactive
inhibition [3]: inactive
activity at 0.5 h, 10 µM (CYP2D6): 18%
half-life at up to 5 µM [6]: 29.5 min
CLint scaled at up to 5 µM [7]: 3.5 mL/min/kg
CLint scaled at up to 5 µM [8]: 107 mL/min/kg
half-life at up to 5 µM [9]: 13.1 min
pEC50 [10]: 7.72
Compound: CCOc1ccccc1OCCNCCCCN1C(=O)C2CCCN2C1=O.Cl (stereo unspecified)
Activity (Mus musculus [4]): Active
Activity (Mus musculus [5]): Active

Reference: ChEMBL document CHEMBL2429786, “New serotonin 5-HT1A receptor agonists endowed with antinociceptive activity in vivo” (J Med Chem, 2013)
